The record followed here is ChEMBL document CHEMBL1759986, “Selective α-glucosidase substrates and inhibitors containing short aromatic peptidyl moieties” (Bioorg Med Chem Lett, 2011).

Data set [1] can be described thus: Competitive inhibition of rice alpha-glucosidase assessed as production of chromogenic p-Nitrphenol measured after 3 mins by HPLC and Michaelis-Menten equation. Also on record: species or system Oryza sativa. The method, boiled down:
(§1)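 The chromogenic substrate was p-nitrophenyl-α-D-glucopyranoside, with p-nitrophenol formation monitored. Ki was calculated from a Dixon plot. Each measurement was triplicated and averaged.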

In data set [2] the target is T1, Pancreatic alpha-amylase (Sus scrofa) (UniProt P00690).
T1 sequence (whole entry): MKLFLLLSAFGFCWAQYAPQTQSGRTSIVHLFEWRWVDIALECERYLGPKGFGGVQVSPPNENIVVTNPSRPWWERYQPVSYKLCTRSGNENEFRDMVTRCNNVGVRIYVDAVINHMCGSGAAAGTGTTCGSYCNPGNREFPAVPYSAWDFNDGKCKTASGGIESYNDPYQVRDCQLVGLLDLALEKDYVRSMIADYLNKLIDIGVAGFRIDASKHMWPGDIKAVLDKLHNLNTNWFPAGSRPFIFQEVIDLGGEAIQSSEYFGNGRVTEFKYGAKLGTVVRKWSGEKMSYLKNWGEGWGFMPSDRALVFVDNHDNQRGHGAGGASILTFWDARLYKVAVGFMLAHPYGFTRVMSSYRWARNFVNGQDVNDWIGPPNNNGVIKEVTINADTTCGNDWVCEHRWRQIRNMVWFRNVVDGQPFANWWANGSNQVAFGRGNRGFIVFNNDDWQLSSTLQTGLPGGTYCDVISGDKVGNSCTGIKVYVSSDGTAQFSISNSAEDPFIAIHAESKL
As to the kind of experiment: Inhibition of pig alpha-amylase assessed as formation of p-nitrophenol. The method, boiled down: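 Screening used each α-amylase with an equimolar mixture of the peptidyl substrate and p-nitrophenyl-α-D-pentaoside. The read-out was the rate of p-nitrophenol formation compared with the chromogenic substrate alone. Each data point was triplicated and averaged.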

Data set [3] concerns Salivary alpha-amylase (Homo sapiens). Description: Inhibition of human salivary alpha-amylase assessed as formation of p-nitrophenol.
The target of a further data set is T2, Alpha-glucosidase (Geobacillus stearothermophilus, UniProt P94451).
T2 sequence (P94451 whole entry): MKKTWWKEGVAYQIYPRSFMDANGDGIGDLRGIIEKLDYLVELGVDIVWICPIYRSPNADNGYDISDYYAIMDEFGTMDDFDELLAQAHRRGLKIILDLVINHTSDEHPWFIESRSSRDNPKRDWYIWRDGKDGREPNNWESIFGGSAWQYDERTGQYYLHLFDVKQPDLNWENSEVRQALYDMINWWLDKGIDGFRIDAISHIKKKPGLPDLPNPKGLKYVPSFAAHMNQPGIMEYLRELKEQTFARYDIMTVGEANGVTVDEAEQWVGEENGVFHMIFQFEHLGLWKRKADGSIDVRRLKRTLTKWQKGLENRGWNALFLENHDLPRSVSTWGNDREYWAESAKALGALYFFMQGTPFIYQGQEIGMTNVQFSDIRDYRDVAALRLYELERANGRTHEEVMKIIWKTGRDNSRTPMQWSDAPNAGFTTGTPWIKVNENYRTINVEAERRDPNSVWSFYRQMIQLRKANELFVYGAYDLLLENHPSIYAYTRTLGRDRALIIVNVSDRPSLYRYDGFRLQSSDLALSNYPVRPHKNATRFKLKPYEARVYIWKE
Description: Competitive inhibition of Bacillus stearothermophilus alpha-glucosidase assessed as production of chromogenic p-Nitrphenol measured after 3 mins by HPLC and Michaelis-Menten equation. The method, boiled down: as §1

Substrate in data set [4]: O=[N+]([O-])c1ccc(O[C@H]2O[C@H](CO)[C@@H](O)[C@H](O)[C@H]2O)cc1
As to the kind of experiment: Activity at Bacillus stearothermophilus alpha-glucosidase assessed as production of chromogenic p-Nitrphenol measured after 3 mins by HPLC and Michaelis-Menten equation. Particulars: Geobacillus stearothermophilus. In short, it runs like this: (§2)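 Alpha-glucosidase from Bacillus stearothermophillus was incubated with the substrate. Km was obtained by Michaelis–Menten kinetics. Vmax, kcat and kcat/Km were reported alongside Km. Each value was measured in triplicate and averaged.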

Substrate in data set [5]: CC(=O)Nc1ccc(O[C@H]2O[C@H](CO)[C@@H](O)[C@H](O)[C@H]2O)cc1
As to the kind of experiment: Activity at Bacillus stearothermophilus alpha-glucosidase assessed as production of chromogenic p-acetaminophenyl measured after 3 mins by HPLC Michaelis-Menten equation. The following applies: Geobacillus stearothermophilus. The method, boiled down:
as §2

Substrate in data set [6]: NC(=O)[C@H](Cc1ccc(O)cc1)NC(=O)[C@H](Cc1c[nH]c2ccccc12)NC(=O)CCC(=O)Nc1ccc(O[C@H]2O[C@H](CO)[C@@H](O)[C@H](O)[C@H]2O)cc1
Description: Activity at Bacillus stearothermophilus alpha-glucosidase assessed as production of chromogenic Sp-WY measured after 3 mins by HPLC Michaelis-Menten equation. The following applies: Geobacillus stearothermophilus. In short, it runs like this: as §2

Substrate in data set [7]: O=[N+]([O-])c1ccc(O[C@H]2O[C@H](CO)[C@@H](O)[C@H](O)[C@H]2O)cc1
Description: Ratio of Kcat to Km for Bacillus stearothermophilus alpha-glucosidase assessed as production of chromogenic p-Nitrphenol. Particulars: Geobacillus stearothermophilus. In short, it runs like this: as §2

Substrate in data set [8]: CC(=O)Nc1ccc(O[C@H]2O[C@H](CO)[C@@H](O)[C@H](O)[C@H]2O)cc1
Description: Ratio of Kcat to Km for Bacillus stearothermophilus alpha-glucosidase assessed as production of chromogenic p-acetaminophenyl. Particulars: Geobacillus stearothermophilus. The method, boiled down: as §2

Substrate in data set [9]: NC(=O)[C@H](Cc1ccc(O)cc1)NC(=O)[C@H](Cc1c[nH]c2ccccc12)NC(=O)CCC(=O)Nc1ccc(O[C@H]2O[C@H](CO)[C@@H](O)[C@H](O)[C@H]2O)cc1
As to the kind of experiment: Ratio of Kcat to Km for Bacillus stearothermophilus alpha-glucosidase assessed as production of chromogenic Sp-WY. Particulars: Geobacillus stearothermophilus. In short, it runs like this:
as §2

Active and inactive are the calls of the source. No cut-off for these calls is given here.

A word on the Ki: it is a measure of affinity in units of concentration, obtained from inhibition or displacement. Usually Km stands for the substrate concentration at which the rate is half of its maximum. As usually defined, the Vmax is the rate approached at saturating substrate. For orientation: kcat means the maximal rate divided by the concentration of active sites. One may read the kcat/Km as the second-order rate constant that governs catalysis at low substrate concentration.

As for `C[C@H]1O[C@H](O[C@H]2[C@H](O)[C@@H](O)[C@@H](O[C@H]3[C@H](O)[C@@H](O)C(O)O[C@@H]3CO)O[C@@H]2CO)[C@H](O)[C@@H](O)[C@@H]1N[C@H]1C=C(CO)[C@@H](O)[C@H](O)[C@H]1O` (stereo not given in full) [ACARBOSE], the Ki in data set [1] was 4.2 µM.
For `NC(=O)[C@H](Cc1c[nH]c2ccccc12)NC(=O)[C@H](Cc1ccccc1)NC(=O)CCC(=O)Nc1ccc(O[C@H]2O[C@H](CO)[C@@H](O[C@H]3O[C@H](CO)[C@@H](O[C@H]4O[C@H](CO)[C@@H](O[C@H]5O[C@H](CO)[C@@H](O[C@H]6O[C@H](CO)[C@@H](O)[C@H](O)[C@H]6O)[C@H](O)[C@H]5O)[C@H](O)[C@H]4O)[C@H](O)[C@H]3O)[C@H](O)[C@H]2O)cc1`, the inhibition entry in data set [2] and in [3] was “inactive” in each case.
On to `NC(=O)[C@H](Cc1ccc(O)cc1)NC(=O)[C@H](Cc1ccc(O)cc1)NC(=O)CCC(=O)Nc1ccc(O[C@H]2O[C@H](CO)[C@@H](O[C@H]3O[C@H](CO)[C@@H](O[C@H]4O[C@H](CO)[C@@H](O[C@H]5O[C@H](CO)[C@@H](O[C@H]6O[C@H](CO)[C@@H](O)[C@H](O)[C@H]6O)[C@H](O)[C@H]5O)[C@H](O)[C@H]4O)[C@H](O)[C@H]3O)[C@H](O)[C@H]2O)cc1`, for which the inhibition result in data set [2] and in data set [3] was “inactive” each time.
In the case of `NC(=O)[C@H](Cc1ccc(O)cc1)NC(=O)[C@H](Cc1c[nH]c2ccccc12)NC(=O)CCC(=O)Nc1ccc(O)cc1`, the Ki on Alpha-glucosidase worked out at 1400 µM.
In the case of `NC(=O)[C@H](Cc1ccc(O)cc1)NC(=O)[C@H](Cc1c[nH]c2ccccc12)NC(=O)CCC(=O)Nc1ccc(O[C@H]2O[C@H](CO)[C@@H](O[C@H]3O[C@H](CO)[C@@H](O[C@H]4O[C@H](CO)[C@@H](O[C@H]5O[C@H](CO)[C@@H](O[C@H]6O[C@H](CO)[C@@H](O)[C@H](O)[C@H]6O)[C@H](O)[C@H]5O)[C@H](O)[C@H]4O)[C@H](O)[C@H]3O)[C@H](O)[C@H]2O)cc1`, the inhibition entry in data set [2] and in [3] was “inactive” throughout.
Regarding `NC(=O)[C@H](Cc1c[nH]c2ccccc12)NC(=O)[C@H](Cc1ccc(O)cc1)NC(=O)CCC(=O)Nc1ccc(O[C@H]2O[C@H](CO)[C@@H](O[C@H]3O[C@H](CO)[C@@H](O[C@H]4O[C@H](CO)[C@@H](O[C@H]5O[C@H](CO)[C@@H](O[C@H]6O[C@H](CO)[C@@H](O)[C@H](O)[C@H]6O)[C@H](O)[C@H]5O)[C@H](O)[C@H]4O)[C@H](O)[C@H]3O)[C@H](O)[C@H]2O)cc1`, the inhibition entry in [2] and in data set [3] was “inactive” throughout.
`NC(=O)[C@H](Cc1ccccc1)NC(=O)[C@H](Cc1ccccc1)NC(=O)CCC(=O)Nc1ccc(O[C@H]2O[C@H](CO)[C@@H](O[C@H]3O[C@H](CO)[C@@H](O[C@H]4O[C@H](CO)[C@@H](O[C@H]5O[C@H](CO)[C@@H](O[C@H]6O[C@H](CO)[C@@H](O)[C@H](O)[C@H]6O)[C@H](O)[C@H]5O)[C@H](O)[C@H]4O)[C@H](O)[C@H]3O)[C@H](O)[C@H]2O)cc1`: the inhibition result in data set [2] and in data set [3] was “inactive” throughout.
In the case of `O=[N+]([O-])c1ccc(O[C@H]2O[C@H](CO)[C@@H](O[C@H]3O[C@H](CO)[C@@H](O[C@H]4O[C@H](CO)[C@@H](O[C@H]5O[C@H](CO)[C@@H](O[C@H]6O[C@H](CO)[C@@H](O)[C@H](O)[C@H]6O)[C@H](O)[C@H]5O)[C@H](O)[C@H]4O)[C@H](O)[C@H]3O)[C@H](O)[C@H]2O)cc1`, the inhibition entry in [2] and in data set [3] was “inactive” in each case.
On to `NC(=O)[C@H](Cc1ccccc1)NC(=O)[C@H](Cc1ccc(O)cc1)NC(=O)CCC(=O)Nc1ccc(O[C@H]2O[C@H](CO)[C@@H](O[C@H]3O[C@H](CO)[C@@H](O[C@H]4O[C@H](CO)[C@@H](O[C@H]5O[C@H](CO)[C@@H](O[C@H]6O[C@H](CO)[C@@H](O)[C@H](O)[C@H]6O)[C@H](O)[C@H]5O)[C@H](O)[C@H]4O)[C@H](O)[C@H]3O)[C@H](O)[C@H]2O)cc1`, for which the inhibition result in data set [2] and in [3] was “inactive” each time.
`NC(=O)[C@H](Cc1ccccc1)NC(=O)[C@H](Cc1c[nH]c2ccccc12)NC(=O)CCC(=O)Nc1ccc(O[C@H]2O[C@H](CO)[C@@H](O[C@H]3O[C@H](CO)[C@@H](O[C@H]4O[C@H](CO)[C@@H](O[C@H]5O[C@H](CO)[C@@H](O[C@H]6O[C@H](CO)[C@@H](O)[C@H](O)[C@H]6O)[C@H](O)[C@H]5O)[C@H](O)[C@H]4O)[C@H](O)[C@H]3O)[C@H](O)[C@H]2O)cc1`: the inhibition entry in [2] and in data set [3] was “inactive” in each case.
For `NC(=O)[C@H](Cc1ccc(O)cc1)NC(=O)[C@H](Cc1c[nH]c2ccccc12)NC(=O)CCC(=O)Nc1ccc(O[C@@H]2O[C@H](CO)[C@@H](O)[C@H](O)[C@H]2O)cc1`, on Alpha-glucosidase, the inhibitory constant (Ki) was found to be 110 µM.
`NC(=O)[C@H](Cc1ccc(O)cc1)NC(=O)[C@H](Cc1ccccc1)NC(=O)CCC(=O)Nc1ccc(O[C@H]2O[C@H](CO)[C@@H](O[C@H]3O[C@H](CO)[C@@H](O[C@H]4O[C@H](CO)[C@@H](O[C@H]5O[C@H](CO)[C@@H](O[C@H]6O[C@H](CO)[C@@H](O)[C@H](O)[C@H]6O)[C@H](O)[C@H]5O)[C@H](O)[C@H]4O)[C@H](O)[C@H]3O)[C@H](O)[C@H]2O)cc1`: the inhibition entry in [2] and in [3] was “inactive” each time.
`NC(=O)[C@H](Cc1c[nH]c2ccccc12)NC(=O)[C@H](Cc1c[nH]c2ccccc12)NC(=O)CCC(=O)Nc1ccc(O[C@H]2O[C@H](CO)[C@@H](O[C@H]3O[C@H](CO)[C@@H](O[C@H]4O[C@H](CO)[C@@H](O[C@H]5O[C@H](CO)[C@@H](O[C@H]6O[C@H](CO)[C@@H](O)[C@H](O)[C@H]6O)[C@H](O)[C@H]5O)[C@H](O)[C@H]4O)[C@H](O)[C@H]3O)[C@H](O)[C@H]2O)cc1`: the inhibition result in [2] and in data set [3] was “inactive” throughout.

B1: Alpha-glucosidase (Geobacillus stearothermophilus), P94451 (protein)
chain: T2 sequence (P94451 whole entry)
Take B1: the Michaelis constant (Km) in data set [4] worked out at 1200 µM; in data set [5], 1900 µM; in data set [6], 13 µM. Besides, the Vmax in data set [4] turned out to be 0.019 µM/s; in [5], 0.0015 µM/s; in data set [6], 0.00025 µM/s. The results for the catalytic constant (kcat) in data set [4], in data set [5] and in [6] were 9.5 s⁻¹, 0.76 s⁻¹ and 0.13 s⁻¹, respectively. Also, the results for the specificity constant (kcat/Km) in [7], in [8] and in data set [9] were 7600 M⁻¹ s⁻¹, 400 M⁻¹ s⁻¹ and 10000 M⁻¹ s⁻¹, respectively.
